From ChEMBL document CHEMBL1124707, “N-phenyl-N'-pyridinylureas as anticonvulsant agents” (1990)

Tests used:
[1] = organism: Mus musculus; assay: animal or person; type: functional; conditions: 0.5 h, read-out: MED
[2] = organism: Mus musculus; type: functional
[3] = organism: Mus musculus; assay: Protective activity against Maximal Electroshock seizures(MES) at 60 min was determined; type: functional; conditions: 1 h
[4] = tested on: Mus musculus; assay: The compound was tested for Ataxia(ATAX) by the inverted screen test, after intraperitoneal administration at 120 min; type: functional; conditions: ip, 2 h
[5] = organism: Mus musculus; assay: Protective activity was determined against Maximal Electroshock seizures(MES) in mouse at 120 min; type: functional; conditions: 2 h
Procedure, shortened: (§1)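 Male Swiss-Webster mice (25–32 g, fed) were dosed orally, with the compound in water or in a 0.2% (hydroxymethyl)cellulose suspension and doses calculated as free base. Absence of tonic hind-limb extension counted as protection. Ten mice per dose were used, giving an ED50 with 95% confidence interval.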

[6] = tested on: Mus musculus; assay: The compound was tested for Ataxia(ATAX) by the inverted screen test, after oral administration in mouse at 120 min; type: functional; conditions: 2 h
Procedure, shortened: (§2)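 Mice were dosed orally, with doses calculated as free base. They were placed on an inverted square of wire mesh, and falling off was scored as impairment. Ten mice per dose were tested at the stated time, giving an ED50 with 95% confidence interval.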

[7] = organism: Rattus norvegicus; assay: Protective activity was determined against Maximal Electroshock seizures(MES) in rat at 30 min; type: functional; conditions: 0.5 h
Procedure, shortened: (§3)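 Rats were dosed orally and tested against maximal electroshock, with the test time after dosing given per line. Doses were calculated as free base. ED50 is reported with 95% confidence interval.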

[8] = tested on: Rattus norvegicus; assay: The compound was tested for Ataxia(ATAX) by the inverted screen test, after oral administration in rat at 240 min; conditions: 4 h
[9] = organism: Mus musculus; assay: Protective activity against Maximal Electroshock seizures(MES) in mice was determined at 90 min; type: functional; conditions: 1.5 h
[10] = tested on: Mus musculus; assay: The compound was tested for Ataxia(ATAX) by the inverted screen test after (ip) administration at 120 min; type: functional; conditions: 2 h
[11] = organism: Mus musculus; assay: Protective activity was determined against Maximal Electroshock seizures(MES) in mouse at 30 min; type: functional; conditions: 0.5 h
Procedure, shortened: as §1

[12] = organism: Mus musculus; assay: The compound was tested for protective activity against Maximal Electroshock seizures(MES) at 60 min in mice; type: functional; conditions: 1 h
[13] = tested on: Mus musculus; assay: The compound was tested for Ataxia(ATAX) by the inverted screen test, after intraperitoneal administration at 120 min in mice; type: functional; conditions: ip, 2 h
[14] = tested on: Mus musculus; assay: The compound was tested for Ataxia(ATAX) by the inverted screen test, after oral administration in mouse at 60 min; type: functional; conditions: 1 h
Procedure, shortened: as §2

[15] = organism: Rattus norvegicus; assay: Protective activity was determined against Maximal Electroshock seizures(MES) in rat at 60 min; type: functional; conditions: 1 h
Procedure, shortened: as §3

| Structure (SMILES) | minimal effective dose [1] [mg/kg] | MAD [2] [mg/kg] | other results |
| --- | --- | --- | --- |
| O=C(Nc1ccncc1)Nc1ccccc1Cl | 100 | >300 | – |
| CCc1cccc(CC)c1NC(=O)Nc1ccncc1 | 30 | 100 | – |
| O=C(Nc1ccncc1)Nc1ccc(Cl)cc1 | > 300 | >300 | – |
| CC(C)NC(=O)Nc1ccncc1 | 300 | 300 | – |
| Cc1cccc(Cl)c1NC(=O)Nc1ccccn1 | 100 | >300 | – |
| Cc1cc(C)c(NC(=O)Nc2ccncc2)c(Cl)c1 | 100 | >300 | – |
| O=C(Nc1cccnc1)Nc1c(Cl)cccc1Cl | > 300 | 300 | – |
| O=C(Nc1ccncc1)Nc1ccc(Cl)cc1Cl | > 300 | >300 | – |
| O=C(Nc1ccncc1)Nc1ccccc1C(=O)O | > 300 | >300 | – |
| CC(C)c1ccccc1NC(=O)Nc1ccncc1 | 100 | 300 | – |
| Nc1ccc(NC(=O)Nc2ccncc2)cc1 | > 300 | 300 | – |
| Cc1ccccc1NC(=O)Nc1ccncc1 | 100 | >300 | – |
| Cc1cccc(C)c1NC(=O)Nc1cccnc1 | 100 | 300 | – |
| O=C(Nc1ccncc1)Nc1cccc(C(F)(F)F)c1 | > 300 | >300 | – |
| O=C(Nc1ccccc1)Nc1ccncc1 | 100 | 300 | – |
| O=C(Nc1ccncc1)Nc1cccc([N+](=O)[O-])c1 | > 300 | >300 | – |
| Cc1cccc(Cl)c1NC(=O)NCc1ccncc1 | > 300 | >300 | – |
| CCOC(=O)c1ccccc1NC(=O)Nc1ccncc1 | 300 | >300 | – |
| O=C(Nc1ccncc1)Nc1ccccc1O | > 300 | >300 | – |

| Structure (SMILES) | minimal effective dose [1] [mg/kg] | MAD [2] [mg/kg] | other results |
| --- | --- | --- | --- |
| CC(C)c1ccc(NC(=O)Nc2ccncc2)cc1 | > 300 | >300 | – |
| Cc1cc(NC(=O)Nc2c(C)cccc2Cl)ccn1 | 30 | 100 | – |
| O=C(Nc1ccncc1)Nc1c(Cl)cc(Cl)cc1Cl | 300 | 300 | – |
| Cc1ccc(NC(=O)Nc2ccncc2)cc1 | > 300 | 100 | – |
| O=C(Nc1ccncc1)Nc1c(Cl)cccc1CO | > 300 | 300 | – |
| O=C(Nc1ccncc1)Nc1c(Cl)cccc1Cl | 100 | >300 | ED50 [3]: 30 mg/kg; ED50 [4]: 293 mg/kg |
| O=C1NC(=O)C(c2ccccc2)(c2ccccc2)N1 [PHENYTOIN] | – | – | ED50 [5]: 8.3 mg/kg; ED50 [6]: 78 mg/kg; ED50 [7]: 30 mg/kg; ED50 [8]: > 300 mg/kg |
| Cc1cccc(C)c1NC(=O)Nc1ccc([N+](=O)[O-])cc1 | > 300 | >300 | – |
| COc1cc(C)c(NC(=O)Nc2ccncc2)c(C)c1 | > 300 | >300 | – |
| O=C(Nc1ccncc1)Nc1ccc(Oc2ccccc2)cc1 | > 300 | >300 | – |
| CC(C)c1cccc(C(C)C)c1NC(=O)Nc1ccncc1 | > 300 | >300 | – |
| Nc1ccccc1NC(=O)Nc1ccncc1 | > 300 | >300 | – |
| O=C(Nc1ccncc1)Nc1ccccc1F | 100 | 100 | – |
| O=C(Nc1ccncc1)Nc1ccccc1OCc1ccccc1 | > 300 | 30 | – |
| COc1ccccc1NC(=O)Nc1ccncc1 | 100 | >300 | – |
| Cc1cccc(Cl)c1NC(=O)Nc1c(C)cccc1Cl | > 300 | >300 | – |
| Cc1ccc(NC(=O)Nc2ccncc2)c(C)c1 | > 300 | >300 | – |
| Cc1cccc(Cl)c1NC(N)=O | 100 | 300 | – |
| Cc1cccc(Cl)c1NC(=O)Nc1cccnc1 | 100 | 300 | – |

| Structure (SMILES) | minimal effective dose [1] [mg/kg] | MAD [2] [mg/kg] | other results |
| --- | --- | --- | --- |
| Cc1cccc(C)c1NC(=O)Nc1ccccn1 | 300 | >300 | – |
| Cc1cccc(C)c1NC(=O)Nc1ccncc1 | 30 | 100 | ED50 [9]: 21 mg/kg; ED50 [10]: 138 mg/kg |
| Cc1cc(C)c(NC(=O)Nc2ccncc2)c(C)c1 | 30 | 300 | – |
| CCOC(=O)c1ccc(NC(=O)Nc2ccncc2)cc1 | > 300 | >300 | – |
| O=C(Nc1ccccn1)Nc1c(Cl)cccc1Cl | > 300 | 100 | – |
| Cc1c(Cl)cccc1NC(=O)Nc1ccncc1 | > 300 | >300 | – |
| O=C(Nc1ccncc1)Nc1ccccc1C(F)(F)F | 100 | 300 | – |
| Cc1cccc(C)c1NC(=O)N1CCN(C)CC1 | 100 | 300 | – |
| CC(=O)c1ccc(NC(=O)Nc2ccncc2)cc1 | > 300 | >300 | – |
| O=C(Nc1ccncc1)Nc1c(Cl)cccc1C(F)(F)F | 100 | 300 | – |
| O=C(Nc1ccncc1)Nc1ccc(I)cc1 | > 300 | >300 | – |
| O=C(Nc1ccncc1)Nc1ccccc1[N+](=O)[O-] | 300 | >300 | – |
| O=C(Nc1ccncc1)Nc1ccccc1Br | 100 | >300 | – |
| Cc1cccc(NC(=O)Nc2ccncc2)c1 | > 300 | >300 | – |
| CN(C)c1ccccc1NC(=O)Nc1ccncc1 | 100 | 100 | – |
| O=C(Nc1ccncc1)Nc1ccc(F)cc1 | 300 | 300 | – |
| N#Cc1ccccc1NC(=O)Nc1ccncc1 | > 300 | 100 | – |
| Cc1cccc(Cl)c1NC(=O)Nc1ccncc1 | 30 | 300 | ED50 [11]: 14 mg/kg; ED50 [12]: 46 mg/kg; ED50 [13]: 251 mg/kg; ED50 [14]: 210 mg/kg; ED50 [15]: 9.2 mg/kg; ED50 [8]: 408 mg/kg |
| O=C(Nc1ccncc1)Nc1ccc([N+](=O)[O-])cc1 | > 300 | >300 | – |
